From ChEMBL document CHEMBL1126560, “Endothelin-1 analogues substituted at both position 18 and 19: highly potent endothelin antagonists with no selectivity for either receptor subtype ETA or ETB” (J Med Chem, 1993) come the findings set out here.

Each structure is given as a SMILES string. A value given as a limit tells only on which side of the number the result lay.

By IC50 is commonly meant the concentration at which inhibition is half-maximal. High values mean weaker potency in that assay, low ones greater potency in that assay.

The species entered for assay [1] is Mus musculus. Description: Compound induced increase in cystolic free ca+2 concentration in murine peritoneal macrophages was measured. Format: functional. In short, it runs like this: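 Murine peritoneal macrophages from male ICR mice given ip 10% protease peptone 3 days before, adhered 1.5 h at 37 °C, fura-2 AM loaded (4 μM, 24 °C, 1.5 h). Fura-2 fluorescence ratio (340/380 nm excitation, 505 nm emission) at 37 °C. Compound at 100 nM; rise expressed as % of 100 nM ET-1 response.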

Assay [2] has as its target T1, Endothelin receptor type B (Bos taurus, UniProt P28088).
T1 sequence (P28088 whole entry): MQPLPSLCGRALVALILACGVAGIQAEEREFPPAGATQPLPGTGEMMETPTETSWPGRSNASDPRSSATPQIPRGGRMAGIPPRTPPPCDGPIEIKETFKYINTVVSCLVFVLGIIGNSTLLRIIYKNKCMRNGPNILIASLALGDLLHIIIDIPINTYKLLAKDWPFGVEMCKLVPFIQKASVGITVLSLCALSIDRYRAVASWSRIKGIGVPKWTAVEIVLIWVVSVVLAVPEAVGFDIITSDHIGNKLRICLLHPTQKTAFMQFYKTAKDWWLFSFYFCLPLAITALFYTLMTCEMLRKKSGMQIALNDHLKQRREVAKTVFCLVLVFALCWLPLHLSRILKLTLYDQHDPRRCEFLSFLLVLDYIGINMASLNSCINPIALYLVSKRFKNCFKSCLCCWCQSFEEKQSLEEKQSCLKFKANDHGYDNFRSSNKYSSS
Description: Tested for the competitive binding versus [125I]- ET-1 determined in bovine cerebrum membrane for Endothelin B receptor. Format: cell membranes. Summed up: (§1)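 Membranes (porcine cardiac ventricle at 12 μg/mL for ETA; bovine cerebrum at 150 μg/mL for ETB) in pH 7.2 Tris/EGTA/Mg acetate/0.1% BSA buffer with protease inhibitors. Incubated with 100 pM [125I]ET-1 and varied compound for 1 h at 25 °C, then filtered and counted by gamma counter. IC50 given as mean ± SEM of ≥3 determinations.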

Assay [3] deals with T2, Endothelin-1 receptor (Sus scrofa, UniProt Q29010).
T2 sequence (Q29010 whole entry): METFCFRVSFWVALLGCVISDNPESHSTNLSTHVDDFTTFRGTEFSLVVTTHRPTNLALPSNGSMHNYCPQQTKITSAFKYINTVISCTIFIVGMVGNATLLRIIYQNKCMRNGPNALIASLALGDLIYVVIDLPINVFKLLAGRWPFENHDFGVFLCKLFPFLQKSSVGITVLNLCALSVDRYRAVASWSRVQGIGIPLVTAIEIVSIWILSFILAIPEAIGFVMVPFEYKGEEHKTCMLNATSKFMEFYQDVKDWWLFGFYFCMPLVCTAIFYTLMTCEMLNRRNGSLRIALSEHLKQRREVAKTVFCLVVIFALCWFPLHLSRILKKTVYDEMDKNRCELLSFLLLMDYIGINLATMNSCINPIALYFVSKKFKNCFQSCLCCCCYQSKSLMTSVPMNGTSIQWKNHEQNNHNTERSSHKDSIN
Kind of assay: Tested for the competitive binding versus [125I]- ET-1 determined in porcine cardiac ventricular membrane for Endothelin A receptor. In short, it runs like this:
as §1

For assay [4], the target named is T3, Endothelin-1 receptor (Sus scrofa) (UniProt Q29010).
T3 sequence (whole entry): T2 sequence (Q29010 whole entry)
Kind of assay: Endothelin A receptor agonist activity as maximum vasoconstriction in porcine coronary artery. Type of assay: functional, tissue-based. Summed up: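 Porcine right coronary artery, endothelium-denuded helical strips in Krebs-Henseleit, 37 °C, isometric tension. Compound applied cumulatively, up to 1 μM. Maximal contraction expressed as % of 60 mM KCl-induced tension; n in parentheses.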

Turning to `CC[C@H](C)[C@H](NC(=O)[C@H](CC(C)(C)C)NC(=O)[C@@H](NC(=O)[C@H](CC(C)C)NC(=O)[C@H](Cc1c[nH]cn1)NC(=O)[C@@H]1CSSC[C@H](N)C(=O)N[C@@H](CO)C(=O)N[C@H]2CSSC[C@H](NC(=O)[C@H](CCC(=O)O)NC(=O)[C@H](CCCCN)NC(=O)[C@H](CC(=O)O)NC(=O)[C@H](CCSC)NC(=O)[C@H](CC(C)C)NC(=O)[C@H](CO)NC(=O)[C@H](CO)NC2=O)C(=O)N[C@@H](C(C)C)C(=O)N[C@@H](Cc2ccc(O)cc2)C(=O)N[C@@H](Cc2ccccc2)C(=O)N1)[C@@H](C)O)C(=O)N[C@@H](Cc1c[nH]c2ccccc12)C(=O)O`, the “[Ca2+] increase” value in assay [1] came to 0.

In the case of `CC[C@H](C)[C@H](NC(=O)[C@H](CC(=O)O)NC(=O)[C@H](CC(C)C)NC(=O)[C@H](Cc1cnc[nH]1)NC(=O)[C@@H]1CSSC[C@H](NC(=O)[C@H](CCC(=O)O)NC(=O)[C@H](CCCCN)NC(=O)[C@H](CC(=O)O)NC(=O)[C@H](CCSC)NC(=O)[C@H](CC(C)C)NC(=O)[C@H](CO)NC(=O)[C@H](CO)NC(=O)[C@@H]2CSSC[C@H](N)C(=O)N[C@@H](CO)C(=O)N2)C(=O)N[C@@H](C(C)C)C(=O)N[C@@H](Cc2ccc(O)cc2)C(=O)N[C@@H](Cc2ccccc2)C(=O)N1)C(=O)N[C@H](C(=O)N[C@@H](Cc1c[nH]c2ccccc12)C(=O)O)[C@@H](C)CC`, the IC50 amounted to 0.093 nM in assay [2] and 5.9 nM in assay [3].

Consider `CC[C@H](C)[C@H](NC(=O)[C@H](CC(=O)O)NC(=O)[C@H](CC(C)C)NC(=O)[C@H](Cc1c[nH]cn1)NC(=O)[C@@H]1CSSC[C@H](NC(=O)[C@H](CCC(=O)O)NC(=O)[C@H](CCCCN)NC(=O)[C@H](CC(=O)O)NC(=O)[C@H](CCSC)NC(=O)[C@H](CC(C)C)NC(=O)[C@H](CO)NC(=O)[C@H](CO)NC(=O)[C@@H]2CSSC[C@H](N)C(=O)N[C@@H](CO)C(=O)N2)C(=O)N[C@@H](C(C)C)C(=O)N[C@@H](Cc2ccc(O)cc2)C(=O)N[C@@H](Cc2ccccc2)C(=O)N1)C(=O)N[C@H](C(=O)N[C@@H](Cc1c[nH]c2ccccc12)C(=O)O)[C@@H](C)CC`, for which, in assay [1], the “[Ca2+] increase” value turned out to be 100.

In the case of `CC[C@H](C)[C@H](NC(=O)[C@@H](NC(=O)[C@H](CC(C)C)NC(=O)[C@H](Cc1c[nH]cn1)NC(=O)[C@@H]1CSSC[C@H](N)C(=O)N[C@@H](CO)C(=O)N[C@H]2CSSC[C@H](NC(=O)[C@H](CCC(=O)O)NC(=O)[C@H](CCCCN)NC(=O)[C@H](CC(=O)O)NC(=O)[C@H](CCSC)NC(=O)[C@H](CC(C)C)NC(=O)[C@H](CO)NC(=O)[C@H](CO)NC2=O)C(=O)N[C@@H](C(C)C)C(=O)N[C@@H](Cc2ccc(O)cc2)C(=O)N[C@@H](Cc2ccccc2)C(=O)N1)[C@@H](C)O)C(=O)N[C@H](C(=O)N[C@@H](Cc1c[nH]c2ccccc12)C(=O)O)[C@@H](C)CC`, the IC50 was determined as 0.33 nM in assay [2] and 0.19 nM in assay [3].

As for `CC[C@H](C)[C@H](NC(=O)[C@H](CC(C)C)NC(=O)[C@@H](NC(=O)[C@H](CC(C)C)NC(=O)[C@H](Cc1c[nH]cn1)NC(=O)[C@@H]1CSSC[C@H](N)C(=O)N[C@@H](CO)C(=O)N[C@H]2CSSC[C@H](NC(=O)[C@H](CCC(=O)O)NC(=O)[C@H](CCCCN)NC(=O)[C@H](CC(=O)O)NC(=O)[C@H](CCSC)NC(=O)[C@H](CC(C)C)NC(=O)[C@H](CO)NC(=O)[C@H](CO)NC2=O)C(=O)N[C@@H](C(C)C)C(=O)N[C@@H](Cc2ccc(O)cc2)C(=O)N[C@@H](Cc2ccccc2)C(=O)N1)[C@@H](C)O)C(=O)N[C@@H](Cc1c[nH]c2ccccc12)C(=O)O`, in assay [1], the “[Ca2+] increase” value was determined as 28.

Compound `CC[C@H](C)[C@H](NC(=O)[C@H](CC(=O)O)NC(=O)[C@H](CC(C)C)NC(=O)[C@H](Cc1c[nH]cn1)NC(=O)[C@@H]1CSSC[C@@H](NC(=O)[C@H](CCC(=O)O)NC(=O)[C@@H](CCCCN)NC(=O)[C@H](CC(=O)O)NC(=O)[C@@H](CCSC)NC(=O)[C@H](CC(C)C)NC(=O)[C@@H](CO)NC(=O)[C@H](CO)NC(=O)[C@H]2CSSC[C@@H](N)C(=O)N[C@@H](CO)C(=O)N2)C(=O)N[C@@H](C(C)C)C(=O)N[C@H](Cc2ccc(O)cc2)C(=O)N[C@@H](Cc2ccccc2)C(=O)N1)C(=O)N[C@H](C(=O)N[C@@H](Cc1c[nH]c2ccccc12)C(=O)O)[C@@H](C)CC` returned a Max vasoconstriction in assay [4] above 80.

`CC[C@H](C)[C@H](NC(=O)[C@@H](NC(=O)[C@H](CC(C)C)NC(=O)[C@H](Cc1c[nH]cn1)NC(=O)[C@@H]1CSSC[C@@H](N)C(=O)N[C@@H](CO)C(=O)N[C@@H]2CSSC[C@@H](NC(=O)[C@H](CCC(=O)O)NC(=O)[C@@H](CCCCN)NC(=O)[C@H](CC(=O)O)NC(=O)[C@@H](CCSC)NC(=O)[C@H](CC(C)C)NC(=O)[C@@H](CO)NC(=O)[C@H](CO)NC2=O)C(=O)N[C@@H](C(C)C)C(=O)N[C@H](Cc2ccc(O)cc2)C(=O)N[C@@H](Cc2ccccc2)C(=O)N1)[C@@H](C)O)C(=O)N[C@H](C(=O)N[C@@H](Cc1c[nH]c2ccccc12)C(=O)O)[C@@H](C)CC` came in with a Max vasoconstriction in assay [4] of 76.

`CCC[C@H](NC(=O)[C@@H](NC(=O)[C@H](CC(C)C)NC(=O)[C@H](Cc1c[nH]cn1)NC(=O)[C@@H]1CSSC[C@@H](N)C(=O)N[C@@H](CO)C(=O)N[C@@H]2CSSC[C@@H](NC(=O)[C@H](CCC(=O)O)NC(=O)[C@@H](CCCCN)NC(=O)[C@H](CC(=O)O)NC(=O)[C@@H](CCSC)NC(=O)[C@H](CC(C)C)NC(=O)[C@@H](CO)NC(=O)[C@H](CO)NC2=O)C(=O)N[C@@H](C(C)C)C(=O)N[C@H](Cc2ccc(O)cc2)C(=O)N[C@@H](Cc2ccccc2)C(=O)N1)[C@@H](C)O)C(=O)N[C@H](C(=O)N[C@@H](Cc1c[nH]c2ccccc12)C(=O)O)[C@@H](C)CC`: the Max vasoconstriction in assay [4] was determined as 112.

In the case of `CC[C@H](C)[C@H](NC(=O)[C@H](CC(C)C)NC(=O)[C@H](CC(=O)O)NC(=O)[C@H](CC(C)C)NC(=O)[C@H](Cc1c[nH]cn1)NC(=O)[C@@H]1CSSC[C@H](N)C(=O)N[C@@H](CO)C(=O)N[C@H]2CSSC[C@H](NC(=O)[C@H](CCC(=O)O)NC(=O)[C@H](CCCCN)NC(=O)[C@H](CC(=O)O)NC(=O)[C@H](CCSC)NC(=O)[C@H](CC(C)C)NC(=O)[C@H](CO)NC(=O)[C@H](CO)NC2=O)C(=O)N[C@@H](C(C)C)C(=O)N[C@@H](Cc2ccc(O)cc2)C(=O)N[C@@H](Cc2ccccc2)C(=O)N1)C(=O)N[C@@H](Cc1c[nH]c2ccccc12)C(=O)O`, the IC50 is 0.17 nM in assay [2] and 0.75 nM in assay [3].

For `CC[C@H](C)[C@H](NC(=O)[C@H](CC(C)(C)C)NC(=O)[C@@H](NC(=O)[C@H](CC(C)C)NC(=O)[C@H](Cc1c[nH]cn1)NC(=O)[C@@H]1CSSC[C@@H](N)C(=O)N[C@@H](CO)C(=O)N[C@@H]2CSSC[C@@H](NC(=O)[C@H](CCC(=O)O)NC(=O)[C@@H](CCCCN)NC(=O)[C@H](CC(=O)O)NC(=O)[C@@H](CCSC)NC(=O)[C@H](CC(C)C)NC(=O)[C@@H](CO)NC(=O)[C@H](CO)NC2=O)C(=O)N[C@@H](C(C)C)C(=O)N[C@H](Cc2ccc(O)cc2)C(=O)N[C@@H](Cc2ccccc2)C(=O)N1)[C@@H](C)O)C(=O)N[C@@H](Cc1c[nH]c2ccccc12)C(=O)O`, the Max vasoconstriction in assay [4] came out at 0.

For the compound `CC[C@H](C)[C@H](NC(=O)[C@H](CC1CCCCC1)NC(=O)[C@@H](NC(=O)[C@H](CC(C)C)NC(=O)[C@H](Cc1c[nH]cn1)NC(=O)[C@@H]1CSSC[C@H](N)C(=O)N[C@@H](CO)C(=O)N[C@H]2CSSC[C@H](NC(=O)[C@H](CCC(=O)O)NC(=O)[C@H](CCCCN)NC(=O)[C@H](CC(=O)O)NC(=O)[C@H](CCSC)NC(=O)[C@H](CC(C)C)NC(=O)[C@H](CO)NC(=O)[C@H](CO)NC2=O)C(=O)N[C@@H](C(C)C)C(=O)N[C@@H](Cc2ccc(O)cc2)C(=O)N[C@@H](Cc2ccccc2)C(=O)N1)[C@@H](C)O)C(=O)N[C@@H](Cc1c[nH]c2ccccc12)C(=O)O`, in assay [1], the “[Ca2+] increase” value is on record as 10.
